Experimental data published in ChEMBL document CHEMBL2346664, “Synthesis, characterization and in vitro anticancer evaluation of novel 1,2,4-triazolin-3-one derivatives” (2013).

Tests used:
Type in all cases: functional
CAKI-1 = assay: Growth inhibition of human CAKI-1 cells assessed as cell growth at 10 '-5 M after 48 hrs by sulforhodamine B assay; conditions: CAKI-1, 48 h, read-out: Activity
Procedure, shortened: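 Percent growth at each of the five concentrations of the 48 h continuous-exposure NCI SRB screen. Drug stocks were in DMSO at 400× the top final concentration and diluted in medium with gentamicin. Growth was calculated as [(Ti-Tz)/(C-Tz)]×100 when Ti ≥ Tz, or [(Ti-Tz)/Tz]×100 when Ti < Tz. Tz plates were fixed at drug addition; untreated wells served as control. Absorbance was read at 515 nm.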

SF-295 [1] = assay: Growth inhibition of human SF295 cells assessed as cell growth at 10 uM after 48 hrs by sulforhodamine B assay; conditions: SF-295, 48 h, read-out: Activity
OVCAR-4 [2] = assay: Growth inhibition of human OVCAR4 cells assessed as cell growth at 10 '-8 M after 48 hrs by sulforhodamine B assay; conditions: OVCAR-4, 48 h, read-out: Activity
SK-MEL-5 = assay: Growth inhibition of human SK-MEL-5 cells after 48 hrs by sulforhodamine B assay; conditions: SK-MEL-5, 48 h
SF-295 [3] = assay: Growth inhibition of human SF295 cells assessed as cell growth at 10 '-5 M after 48 hrs by sulforhodamine B assay; conditions: SF-295, 48 h, read-out: Activity
DU-145 [4] = assay: Growth inhibition of human DU145 cells assessed as cell growth at 10 '-5 M after 48 hrs by sulforhodamine B assay; conditions: DU-145, 48 h, read-out: Activity
RPMI-8226 [5] = assay: Growth inhibition of human RPMI8226 cells assessed as cell growth at 10 '-7 M after 48 hrs by sulforhodamine B assay; conditions: RPMI-8226, 48 h, read-out: Activity
KM12 [6] = assay: Growth inhibition of human KM12 cells assessed as cell growth at 10 '-7 M after 48 hrs by sulforhodamine B assay; conditions: KM12, 48 h, read-out: Activity
RXF 393 = assay: Growth inhibition of human RXF393 cells assessed as cell growth at 10 '-6 M after 48 hrs by sulforhodamine B assay; conditions: RXF 393, 48 h, read-out: Activity
SN12C = assay: Growth inhibition of human SN12C cells assessed as cell growth at 10 '-4 M after 48 hrs by sulforhodamine B assay; conditions: read-out: Activity
COLO 205 = assay: Growth inhibition of human COLO205 cells assessed as cell growth at 10 '-7 M after 48 hrs by sulforhodamine B assay; conditions: COLO 205, 48 h, read-out: Activity
NCI-H460 [7] = assay: Growth inhibition of human NCI-H460 cells assessed as cell growth at 10 '-8 M after 48 hrs by sulforhodamine B assay; conditions: NCI-H460, 48 h, read-out: Activity
MOLT-4 = assay: Growth inhibition of human MOLT4 cells after 48 hrs by sulforhodamine B assay; conditions: MOLT-4, 48 h
Procedure, shortened: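 NCI 60-cell-line five-dose screen. Cells were plated at 5,000–40,000/well by doubling time and grown 24 h at 37 °C, 5% CO2. Time-zero plates were TCA-fixed. Drug from DMSO stock was tested at 0.01, 0.1, 1, 10 and 100 µM final for 48 h continuous exposure. Read-out was SRB at 515 nm. GI50 is the concentration giving 50% reduction in net protein increase versus untreated control.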

HL-60(TB) = assay: Growth inhibition of human HL-60(TB) cells assessed as cell growth at 10 '-7 M after 48 hrs by sulforhodamine B assay; conditions: HL-60, 48 h, read-out: Activity
Procedure, shortened: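 Five-dose NCI protocol with final concentrations of 0.01–100 µM and drug diluted from a DMSO stock (400× the top concentration) in medium with gentamicin. Cells were pre-incubated 24 h, then exposed 48 h at 37 °C. Suspension cells were fixed with 16% final TCA, SRB-stained and read at 515 nm. Percentage growth at each level was [(Ti−Tz)/(C−Tz)]×100, or [(Ti−Tz)/Tz]×100 when Ti < Tz.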

BT-549 = assay: Growth inhibition of human BT549 cells after 48 hrs by sulforhodamine B assay; conditions: BT-549, 48 h
Procedure, shortened: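 NCI 60-cell-line five-dose screen at 0.01, 0.1, 1, 10 and 100 µM final. Cells were plated at 5,000–40,000/well and grown 24 h at 37 °C, 5% CO2, then exposed to drug continuously for 48 h. Adherent cells were fixed with cold TCA (10% final) and stained with SRB; absorbance read at 515 nm. GI50 is the concentration where [(Ti-Tz)/(C-Tz)]×100 = 50, with Tz plates fixed at drug addition.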

MDA-MB-435 [8] = assay: Growth inhibition of human MDA-MB-435 cells assessed as cell growth at 10 '-4 M after 48 hrs by sulforhodamine B assay; conditions: MDA-MB-435, 48 h, read-out: Activity
Malme-3M = assay: Growth inhibition of human MALME-3M cells assessed as growth inhibition at 10 uM after 48 hrs by sulforhodamine B assay; conditions: read-out: GI
HOP-92 = assay: Growth inhibition of human HOP92 cells assessed as growth inhibition at 10 uM after 48 hrs by sulforhodamine B assay; conditions: HOP-92, 48 h, read-out: GI
[9] = Growth inhibition of human Hs 578T cells assessed as cell growth at 10 '-7 M after 48 hrs by sulforhodamine B assay; conditions: read-out: Activity
OVCAR-4 [10] = assay: Growth inhibition of human OVCAR4 cells assessed as growth inhibition at 10 uM after 48 hrs by sulforhodamine B assay; conditions: OVCAR-4, 48 h, read-out: GI
SF-295 [11] = assay: Growth inhibition of human SF295 cells assessed as cell growth at 10 '-8 M after 48 hrs by sulforhodamine B assay; conditions: SF-295, 48 h, read-out: Activity
KM12 [12] = assay: Growth inhibition of human KM12 cells assessed as cell growth at 10 '-4 M after 48 hrs by sulforhodamine B assay; conditions: KM12, 48 h, read-out: Activity
NCI-H460 [13] = assay: Growth inhibition of human NCI-H460 cells after 48 hrs by sulforhodamine B assay; conditions: NCI-H460, 48 h
MDA-MB-435 [14] = assay: Growth inhibition of human MDA-MB-435 cells assessed as cell growth at 10 '-7 M after 48 hrs by sulforhodamine B assay; conditions: MDA-MB-435, 48 h, read-out: Activity
[15] = Growth inhibition of human HCC2998 cells assessed as cell growth at 10 '-4 M after 48 hrs by sulforhodamine B assay; conditions: HCC 2998, 48 h, read-out: Activity
RPMI-8226 [16] = assay: Growth inhibition of human RPMI8226 cells assessed as growth inhibition at 10 uM after 48 hrs by sulforhodamine B assay; conditions: RPMI-8226, 48 h, read-out: GI
DU-145 [17] = assay: Growth inhibition of human DU145 cells assessed as growth inhibition at 10 uM after 48 hrs by sulforhodamine B assay; conditions: DU-145, 48 h, read-out: GI
[18] = read-out: LD50 (the source's name)

In the case of `Cc1cc(=O)oc2cc(OCCn3c(C)nn(-c4ccc(Cl)cc4)c3=O)ccc12`, the growth at 10 µM (CAKI-1) was 54%, the growth at 10 µM (SF-295 [1]) was 14% and the growth at 0.01 µM (OVCAR-4 [2]) was 100%. It also gave a GI50 (SK-MEL-5) of 8.48 µM, a TGI (SK-MEL-5) of over 1 µM and a CC50 (SK-MEL-5; [18]) of over 1 µM. It also gave a growth at 10 µM (SF-295 [3]) of 39%, a growth at 10 µM (DU-145 [4]) of 18% and a growth at 0.1 µM (RPMI-8226 [5]) of 97%. For the same compound, the growth at 0.1 µM (KM12 [6]) was 105%, the growth at 1 µM (RXF 393) was 75% and the growth at 100 µM (SN12C) was 37%. The growth at 0.1 µM (COLO 205) was 102%, the growth at 0.01 µM (NCI-H460 [7]) was 104% and the GI50 (MOLT-4) was 4.71 µM. For the same compound, the TGI (MOLT-4) was over 1 µM, the CC50 (MOLT-4; [18]) was over 1 µM and the growth at 0.1 µM (HL-60(TB)) was 104%. It also gave a GI50 (BT-549) of 1.65 µM, a TGI (BT-549) of 9.94 µM and a CC50 (BT-549; [18]) of over 1 µM. The growth at 100 µM (MDA-MB-435 [8]) was -26%, the inhibition of growth at 10 µM (Malme-3M) was 67.1% and the inhibition of growth at 10 µM (HOP-92) was 52.6%. For the same compound, the growth at 0.1 µM [9] was 83%, the inhibition of growth at 10 µM (OVCAR-4 [10]) was 32.9% and the growth at 0.01 µM (SF-295 [11]) was 94%. For the same compound, the growth at 100 µM (KM12 [12]) was 12%, the GI50 (NCI-H460 [13]) was 2.8 µM and the TGI (NCI-H460 [13]) was over 1 µM. The CC50 (NCI-H460 [13]; [18]) was over 1 µM, the growth at 0.1 µM (MDA-MB-435 [14]) was 94% and the growth at 100 µM [15] was 17%. For the same compound, the inhibition of growth at 10 µM (RPMI-8226 [16]) was 69% and the inhibition of growth at 10 µM (DU-145 [17]) was 78.4%.
